Sampled rows, rich in hits. Any-hit rate of the full collection: about 1.3%.
aDG glyco up: activators of alpha-DG glycosylation, primary screen, uHTS, Pro5-aDG cells, AlphaScreen; alpha-DG glycosylation AlphaScreen (IIH6); 0% Pro5, 100% B10-LARGE cell signal; 0.22% of 360,000 active; activation, % at 10 µM;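 active means activation of at least 8% versus controls, or a plate z-score of at least 8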;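 further: Pro5 are CHO cells carrying HIG-tagged alpha-DG that lacks glycosylation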
NRP1-CendR mod: modulators of CendR peptide binding to NRP-1, primary screen, biochemical, fluorescence polarization, uHTS. Neuropilin-1 (Homo sapiens), O14786. FAM-RPARPAR peptide binding to NRP-1. inhibition, % at 25 µM. 0.85% of 360,000 active. AID 602438, 2012;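 active means inhibition or corrected inhibition above about 18%, plus a signal ratio from 0.5 to 1.5, limit read from the data, passing the limit was not always enough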
DDE Tn6 FP inh: inhibitors of Tn6 peptide binding to fibrin DD(E), primary screen, biochemical, fluorescence polarization, human fibrin, Tn6 probe; Fibrin DD(E) TRITC-Tn6 fluorescence polarization displacement; Fibrinogen beta chain (Homo sapiens), P02675; 0.21% of 370,000 active; AID 720509, 2013; inhibition, % at 8.3 µM;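 active means inhibition above a per-campaign cutoff: mean of compounds within control limits plus 3 SD, cut at about 15% in these data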
Target sequence (P02675 whole entry, looked up): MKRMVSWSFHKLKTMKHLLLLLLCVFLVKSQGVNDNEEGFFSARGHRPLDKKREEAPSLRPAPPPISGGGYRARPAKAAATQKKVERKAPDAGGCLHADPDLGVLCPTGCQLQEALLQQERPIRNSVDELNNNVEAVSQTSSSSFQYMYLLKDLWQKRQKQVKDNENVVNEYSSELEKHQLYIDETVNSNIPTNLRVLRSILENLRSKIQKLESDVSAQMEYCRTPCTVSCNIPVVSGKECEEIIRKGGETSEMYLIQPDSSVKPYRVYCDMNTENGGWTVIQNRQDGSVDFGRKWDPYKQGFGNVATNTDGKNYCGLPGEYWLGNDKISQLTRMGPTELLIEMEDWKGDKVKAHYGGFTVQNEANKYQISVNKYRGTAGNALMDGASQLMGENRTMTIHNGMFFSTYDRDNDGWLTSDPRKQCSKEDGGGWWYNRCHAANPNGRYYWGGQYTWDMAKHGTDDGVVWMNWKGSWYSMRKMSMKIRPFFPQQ
DDE Tn7 FP inh: inhibitors of Tn7 peptide binding to fibrin DD(E), primary screen, biochemical, fluorescence polarization, human fibrin, Tn7 probe; FP displacement of FITC-Tn7 peptide from fibrin DD(E); 0% = median of compound wells per plate; inhibition, % at 8.3 µM; 0.13% of 370,000 active;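 active means inhibition above the mean of compounds falling within the control limits plus 3 SD of them, cut at about 14% in these data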
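Also added: labelled Tn7 tracer, 0.1 µM; Assay system: human fibrin DD(E) protein; Amount: 2 µM fibrin DD(E); Schedule: 10 min compound pre-incubation, 3 h probe incubation at room temperature; Repeats: one replicate per compound; Read-out basis: percent inhibition; Measured by: fluorescence polarization of the labelled Tn7 tracer.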
Numbers stand for hits; n = inactive; x = no result given; + = active, no number.

SMILES | aDG glyco up | NRP1-CendR mod | DDE Tn6 FP inh | DDE Tn7 FP inh
CC(C)c1ccc(C(=O)N2CCCC(c3cc(C(=O)Nc4ccc5c(c4)OCO5)no3)C2)cc1 (configuration not stated) | n | 22.4 | n | n
Cc1c(C(=O)OCC(=O)N2CCC(C)CC2)oc2ccccc12 | n | n | n | n
CN(CC(=O)Nc1cccc(F)c1)C(=O)Cn1c(=O)oc2ccccc21 | n | 22.6 | n | n
Cc1cc(S(=O)(=O)c2ccc([N+](=O)[O-])cn2)ccc1Br | n | 21.5 | n | n
Cc1ccc(-c2c(C#N)c(N)n(-c3ccccc3)c(=O)c2C#N)cc1 | n | n | n | n
C=CC[C@@H](CC(=O)N[C@H](CO)Cc1ccccc1)C(=O)N[C@H](COC(=O)[C@@H](CC=C)CC(=O)OC(C)(C)C)Cc1c[nH]c2ccccc12 | n | 27 | n | n
O=C(COc1ccc(Cl)cc1Cl)N1CCN(C(=O)c2ccco2)CC1 | n | n | n | n
COc1ccc(C2=CC(c3sccc3C)n3nnnc3N2)cc1 (configuration not stated) | n | n | n | n
CC1(OC(=O)CCc2ccccc2)C(=O)C=C2C=C3CCCN3C=C2C1=O (configuration not stated) | n | 48.0 | n | n
CCCOc1ccc(N2C(=O)CC(N3CCOCC3)C2=O)cc1 (configuration not stated) | n | n | n | n
COC(=O)c1ccc(C=NNC(=O)c2cc(-c3ccc(C)c(C)c3)n[nH]2)cc1 | x | x | n | n
Oc1ccc2c(c1)OCC1(O)Cc3cc(O)c(O)cc3C21 (configuration not stated) | n | n | + | 28
O=C(Nc1ncccn1)c1ccc([N+](=O)[O-])cc1Cl | n | n | n | n
COc1ccc(NC(=O)NNC(=O)C(O)(c2ccccc2)c2ccccc2)cc1 | n | 28 | n | n
Cc1ccc(NC(=O)CSC(C)C(=O)OCc2cc(=O)oc3cc(O)ccc23)cc1 (configuration not stated) | n | n | n | n
CC(=O)Nc1cc2c3c(c1)CCC(=O)N3CCC2 | n | n | n | n
O=C(CN1CCN(Cc2ccccc2)CC1)NCCNc1ccc([N+](=O)[O-])cn1 | n | n | n | n
CCC(Sc1nc2n[nH]c(C)c2c(=N)n1-c1cccc(Cl)c1)C(=O)NCCOC (configuration not stated) | n | 28.9 | n | n
COc1ccc(CNc2n[nH]c(NCc3ccc(OC)c(OC)c3)n2)cc1OC | n | 20 | n | n
CC1(c2ccc(Cl)cc2)NC(=O)N(CC(=O)Nc2ccc3c(c2)OCO3)C1=O (configuration not stated) | n | 35 | n | n
O=C(O)c1ccc(/C=N\Nc2ccc(S(=O)(=O)N3CCOCC3)cc2[N+](=O)[O-])cc1 | n | n | n | n
C=CCNC(=O)c1ccc(Cl)cc1Cl | n | n | n | n
CC1CCCN(C(=O)c2ccc3c(c2NCCO)C(=O)c2ccccc2C3=O)C1 (configuration not stated) | n | 19 | n | n
Nc1ncnc2c1ncn2[C@@H]1O[C@H](C(=O)N[C@@H](CCc2ccccc2)C(=O)N2CCN(C(=O)N3CCOCC3)CC2)[C@@H](O)[C@H]1O | x | x | n | n
Cc1ccc2oc(C(=O)N3CCCCCC3)c(C)c2c1 | n | 26 | n | n
SMILES | aDG glyco up | NRP1-CendR mod | DDE Tn6 FP inh | DDE Tn7 FP inh
O=C(Nc1cccnc1)c1cc(Br)c(Br)s1 | n | n | n | n
Cc1cc(NS(=O)(=O)c2ccccc2)c(C)c(Cl)c1O | 16 | n | n | n
CN1C2=N[C@@H](c3ccc4ccccc4c3)CC(=O)N2/C(=C\c2ccccc2)[C@H]1c1ccccc1 | x | x | n | n
COc1ccc(C(=O)N2CCC(C)(C(=O)NS(=O)(=O)C3CC3)C2)cc1F (configuration not stated) | n | 21.6 | n | n
Cc1[nH]c2ccccc2c1CC(=O)Nc1ccc(Nc2cccnc2)c(-c2ccc(C(C)(C)C)cc2)c1 | x | x | n | n
O=C(COC(=O)Cc1n[nH]c(=O)c2ccccc12)Nc1c(Br)cc([N+](=O)[O-])cc1Br | n | 24.1 | n | n
COc1ccc(CC(=O)Nc2ccc3c(c2)OCO3)cc1S(=O)(=O)N1CCOCC1 | n | 21.7 | n | n
CCC(=O)Nc1cccc(C(=O)/C=C/c2cccs2)c1 | n | 27 | n | n
Cc1cccc(COc2ccc(S(=O)(=O)N3CCOCC3)cc2[N+](=O)[O-])c1 | n | 20 | n | n
COC(=O)[C@@]12CCCCC=C1N(CCc1ccc(Cl)cc1)C(=O)[C@H]2CC(=O)NCCCCc1ccccc1 | x | x | n | n
OCCCn1c(CCNc2nc(-c3ccc(Cl)cc3)cs2)nc2cc(C(F)(F)F)ccc21 | n | n | n | n
O=C(Nc1nccs1)c1cn(-c2ccccc2)nc1-c1ccccc1 | n | n | n | n
Cc1c(Cl)cccc1NC(=S)NCc1cccn1C | n | 28.3 | n | n
O=C1c2oc3ccccc3c(=O)c2C(c2cccnc2)N1CCCN1CCOCC1 (configuration not stated) | n | 36 | n | n
CCOc1ccc(C(=O)NCC(=O)OCc2nnc(-c3ccccc3)o2)cc1OCC | n | n | n | n
O=C(Nc1ccccn1)c1ccco1 | n | n | n | n
Clc1ccccc1OCc1nn[nH]n1 | n | 30 | n | n
CCOC(=O)CSc1nc2cc(C(=O)NCC3CCCO3)ccc2c(=O)n1Cc1ccco1 (configuration not stated) | n | n | n | n
O=c1[nH]cnc2nn(C3OC(CO)C(O)C3O)nc12 (configuration not stated) | x | x | n | n
Fc1ccc2nc(-c3ccc(CN4CCC(c5nc6ccccc6[nH]5)CC4)cc3)c(-c3ccccc3)nc2c1 | x | x | n | n
Cc1ccc(S(=O)(=O)c2ccc([N+](=O)[O-])cn2)cc1 | n | n | n | n
Cc1c(C(=O)N2CCCCC2)oc2ccc(Br)cc12 | n | n | n | n
CC1CCN(S(=O)(=O)N2CCC(C(=O)NC(C)c3ccccc3)CC2)CC1 (configuration not stated) | n | n | n | n
CC(Cl)C(=O)c1c(N)n(C)c(=O)n(C)c1=O (configuration not stated) | n | 40 | x | x
COc1ccccc1NC(=O)N(C)C[C@H]1Oc2ncc(C#CCN(C)C)cc2C(=O)N([C@H](C)CO)C[C@H]1C | n | n | x | x
SMILES | aDG glyco up | NRP1-CendR mod | DDE Tn6 FP inh | DDE Tn7 FP inh
C(=N\Nc1nncc2ccccc12)/c1cccnc1 | x | x | n | n
CC(C)C(Nc1ccc(S(=O)(=O)N2CCOCC2)cc1[N+](=O)[O-])C(=O)O (configuration not stated) | n | 28 | n | n
O=C(C1CCN(S(=O)(=O)c2ccc(Cl)s2)CC1)N1CCN(c2ccccc2)CC1 | n | 27.6 | n | n
Cc1cn([C@H]2C[C@H](O)[C@@H](CCC(=O)NCCc3ccc4ccccc4c3)O2)c(=O)[nH]c1=O | n | 22 | n | n
CCOC(=O)C1CCCN(Cc2ccc(OC)c(OCc3ccccc3)c2)C1 (configuration not stated) | n | 23 | n | n
C=CCNC(=O)CN(Cc1ccccc1)S(=O)(=O)c1ccc(C)cc1 | n | n | n | n
